Measured values reported in ChEMBL document CHEMBL1123191, “Allergenic alpha-methylene-gamma-butyrolactones. Study of the capacity of beta-acetoxy- and beta-hydroxy-alpha-methylene-gamma-butyrolactones to induce allergic contact dermatitis in guinea pigs” (1986).

What was measured:
[1] = organism: Cavia porcellus; assay: Compound was measured for open epicutaneous test on sensitized guinea pig after sensitization of compound (Acetic acid 4-methylene-5-oxo-tetrahydro-furan-3-yl ester); format: functional
How it was run: (§1)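 Female Albino Himalayan spotted guinea pigs (300-500 g) sensitized by FCAT: hapten emulsified in Freund's complete adjuvant, 0.1 mL intradermal in shaved nuchal region, three injections on alternate days. After 2-week rest, 25 μL of 2% lactone in CH2Cl2 (others at same molar concentration) applied to 2-cm² area of shaved flank. Read at 24 h, scale 0-3.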

[2] = organism: Cavia porcellus; assay: Compound was measured for open epicutaneous test on sensitized guinea pig after sensitization of compound 1a
[3] = organism: Cavia porcellus; assay: Compound was measured for open epicutaneous test on sensitized guinea pig after sensitization of compound (4-Hydroxy-3-methylene-dihydro-furan-2-one); format: functional; how it was run: as §1
[4] = organism: Cavia porcellus; assay: Compound was measured for open epicutaneous test on sensitized guinea pig after sensitization of compound (Acetic acid 3-methylene-2-oxo-1-oxa-spiro[4.5]dec-4-yl ester); format: functional; how it was run: as §1
[5] = organism: Cavia porcellus; assay: Compound was measured for open epicutaneous test on sensitized guinea pig after sensitization of compound itself; format: functional; how it was run: as §1
[6] = organism: Cavia porcellus; assay: Compound was measured for open epicutaneous test on sensitized guinea pig after sensitization of compound (Acetic acid 4-methylene-5-oxo-tetrahydro-furan-3-yl ester) average skin reaction; format: functional; how it was run: as §1
[7] = organism: Cavia porcellus; assay: Compound was measured for open epicutaneous test on sensitized guinea pig after sensitization of compound (3-Methylene-1-oxa-spiro[4.5]decan-2-one) average skin reaction.; format: functional; how it was run: as §1
[8] = organism: Cavia porcellus; assay: Compound was measured for open epicutaneous test on sensitized guinea pig after sensitization of compound (4-Hydroxy-3-methylene-dihydro-furan-2-one) average skin reaction; format: functional; how it was run: as §1
[9] = organism: Cavia porcellus; assay: Compound was measured for open epicutaneous test on sensitized guinea pig after sensitization of compound (4-Hydroxy-3-methylene-1-oxa-spiro[4.5]decan-2-one). average skin reaction.; format: functional; how it was run: as §1
[10] = organism: Cavia porcellus; assay: Compound was measured for open epicutaneous test on sensitized guinea pig after sensitization of compound (4-Hydroxy-3-methylene-1-oxa-spiro[4.5]decan-2-one); format: functional; how it was run: as §1
[11] = organism: Cavia porcellus; assay: Compound was measured for open epicutaneous test on sensitized guinea pig after sensitization of compound (3-Methylene-1-oxa-spiro[4.5]decan-2-one); format: functional; how it was run: as §1

Compound	Sensitized animals [1]	Average skin reaction [2]	Sensitized animals [3]	Average skin reaction [4]	Sensitized animals [4]	Sensitized animals [5]	Average skin reaction [6]	Average skin reaction [7]	Average skin reaction [8]	Average skin reaction [9]	Sensitized animals [10]	Sensitized animals [11]
C=C1CC2(CCCCC2)OC1=O	0	0	0	0.8	6	0	0	1.2	0	1.7	6	6
C=C1C(=O)OC2(CCCCC2)[C@@H]1OC(C)=O	0	0	0	3	6	6	0	1.7	0	1.8	6	6
C=C1CCOC1=O [TULIPALINE A]	6	2	6	0	0	6	1.1	0	1.1	0	0	0
C=C1C(=O)OC[C@@H]1OC(C)=O	6	0.4	4	0	0	6	0.8	0	0.3	0	0	0
C=C1C(=O)OC2(CCCCC2)[C@@H]1O	0	0	0	0.5	6	0	0	0.4	0	0.7	6	6
C=C1C(=O)OC[C@@H]1O	6	–	6	–	0	6	–	–	–	–	0	0
